Measured values taken from ChEMBL document CHEMBL1255300, “Pharmacodynamics of the antibacterial effect and emergence of resistance to tomopenem, formerly RO4908463/CS-023, in an in vitro pharmacokinetic model of Staphylococcus aureus infection” (Antimicrob Agents Chemother, 2008).
Converted amounts (≈) assume the structure as drawn. The source made the active and inactive calls. The rule behind the calls is not given here.

Assays:
Staphylococcus aureus [1] = test: Antibacterial activity against methicillin-resistant Staphylococcus aureus 33815 infected in in vitro pharmacokinetic model assessed as time required to 99% killing at 750 mg, iv every 8 hrs using 10^8 CFU/ml inoculum; format: functional
Method in brief: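 T99 and T99.9 were taken as the times for the count to fall 99% or 99.9% from time 0, using serial viable counts over 48 h. Inoculum was 10^8 CFU/ml, grown overnight in the model before dosing.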

Staphylococcus aureus [2] = test: AUBKC (0 to 24 hrs) in methicillin-resistant Staphylococcus aureus 33827 infected in in vitro pharmacokinetic model at 750 mg, iv every 8 hrs using 10^6 CFU/ml inoculum; format: functional
Method in brief: (§1)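 Single-compartment dilutional in vitro PK model at 37°C in 10% Mueller-Hinton broth, stirred, flow 132 ml/h. […] Inoculum 10^6 CFU/ml added 45 min before dosing, or 10^8 CFU/ml run overnight. Viable counts with β-lactamase neutralisation. AUBKC by log-linear trapezoidal rule, at least triplicate.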

Staphylococcus aureus [3] = test: AUBKC (0 to 24 hrs) in methicillin-resistant Staphylococcus aureus 33829 infected in in vitro pharmacokinetic model at 750 mg, iv every 8 hrs using 10^6 CFU/ml inoculum; format: functional; method in brief: as §1
Staphylococcus aureus [4] = test: AUBKC (0 to 24 hrs) in methicillin-resistant Staphylococcus aureus 33820 infected in in vitro pharmacokinetic model at 750 mg, iv every 8 hrs using 10^6 CFU/ml inoculum; format: functional; method in brief: as §1
Staphylococcus aureus [5] = test: AUBKC (0 to 48 hrs) in methicillin-resistant Staphylococcus aureus 33829 infected in in vitro pharmacokinetic model at 750 mg, iv every 8 hrs using 10^6 CFU/ml inoculum; format: functional; method in brief: as §1
Staphylococcus aureus [6] = test: Antibacterial activity against methicillin-sensitive Staphylococcus aureus 5956 by broth dilution method; format: functional
Staphylococcus aureus [7] = test: Antibacterial activity against methicillin-resistant Staphylococcus aureus 33922 by broth dilution method; format: functional
Staphylococcus aureus [8] = test: T>MIC in methicillin-sensitive Staphylococcus aureus 5956 infected in vitro pharmacokinetic model at 750 mg, iv every 8 hrs; format: functional
Staphylococcus aureus [9] = test: AUBKC (0 to 48 hrs) in methicillin-resistant Staphylococcus aureus 33827 infected in in vitro pharmacokinetic model at 1500 mg, iv every 8 hrs using 10^8 CFU/ml inoculum; format: functional; method in brief: as §1
Staphylococcus aureus [10] = test: Antibacterial activity against methicillin-resistant Staphylococcus aureus 33829 in in vitro pharmacokinetic model assessed as viable count at 2 times of MIC; format: functional
Method in brief: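 Preexposure population analysis: time-zero model samples plated on nutrient agar without drug and with drug at multiples of the 10% broth MIC. Growth reported as log CFU/ml, detection limit 2 log10.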

Staphylococcus aureus [11] = test: Antibacterial activity against methicillin-sensitive Staphylococcus aureus 5956 infected in in vitro pharmacokinetic model assessed as reduction in viable count at 750 mg, iv every 8 hrs measured after 12 hrs using 10^6 CFU/ml inoculum; format: functional
Staphylococcus aureus [12] = test: Antibacterial activity against methicillin-resistant Staphylococcus aureus 33827 infected in in vitro pharmacokinetic model assessed as reduction in viable count at 750 mg, iv every 8 hrs measured after 48 hrs using 10^6 CFU/ml inoculum; format: functional
Method in brief: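 Single-compartment dilutional in vitro PK model, 10% Mueller-Hinton broth, 37°C, stirred, dilution 132 ml/h. […] Inoculum 10^6 CFU/ml (added 45 min pre-dose) or 10^8 CFU/ml (run overnight). Viable counts by spiral plating, beta-lactamase neutralization, detection limit 10^2 CFU/ml. At least triplicate.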

Staphylococcus aureus [13] = test: Antibacterial activity against methicillin-resistant Staphylococcus aureus 33815 assessed as viable count at 2 times of MIC after 24 hrs using 10^6 CFU/ml inoculum; format: functional, organism-based
Method in brief: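 Population analysis during tomopenem dose-ranging runs in the in vitro PK model (10^6 CFU/ml, T>MIC 0-100%). […] Growth counted as log CFU/ml, detection limit 2 log10.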

Staphylococcus aureus [14] = test: T>MIC for 1-log drop in count in methicillin-resistant Staphylococcus aureus 33827 in in vitro pharmacokinetic model after 24 hrs using 10^6 CFU/ml inoculum; format: functional
Staphylococcus aureus [15] = test: T>MIC for 1-log drop in count in methicillin-resistant Staphylococcus aureus 33815 in in vitro pharmacokinetic model after 24 hrs using 10^6 CFU/ml inoculum; format: functional
Staphylococcus aureus [16] = test: T>MIC for 3-log drop in count in methicillin-resistant Staphylococcus aureus 33815 in in vitro pharmacokinetic model after 24 hrs using 10^6 CFU/ml inoculum; format: functional
Staphylococcus aureus [17] = test: T>MIC for 1-log drop in count in methicillin-sensitive Staphylococcus aureus 5956 in in vitro pharmacokinetic model after 24 hrs using 10^8 CFU/ml inoculum; format: functional
Staphylococcus aureus [18] = test: T>MIC for 1-log drop in count in methicillin-resistant Staphylococcus aureus 33922 in in vitro pharmacokinetic model after 24 hrs using 10^8 CFU/ml inoculum; format: functional
Staphylococcus aureus [19] = test: Antibacterial activity against methicillin-resistant Staphylococcus aureus 33820 infected in in vitro pharmacokinetic model assessed as reduction in viable count at 1500 mg, iv every 8 hrs measured after 48 hrs using 10^6 CFU/ml inoculum; format: functional
Method in brief: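 Single-compartment dilutional in vitro PK model, 37°C, stirred, in 10% Mueller-Hinton broth. […] Inoculum 10^6 CFU/ml from a 24-h plate culture was added 45 min before dosing. Viable counts by spiral plating on nutrient agar with β-lactamase neutralization. Log change was taken from time 0; detection limit 10^2 CFU/ml; at least triplicate.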

Staphylococcus aureus [20] = test: Antibacterial activity against methicillin-resistant Staphylococcus aureus 33820 infected in in vitro pharmacokinetic model assessed as time required to 99.9% killing at 750 mg, iv every 8 hrs using 10^6 CFU/ml inoculum; format: functional

In the case of `C[C@@H](O)[C@H]1C(=O)N2C(C(=O)O)=C(S[C@H]3C[C@@H](C(=O)N4CC[C@H](NC(=O)CNC(=N)N)C4)N(C)C3)[C@H](C)[C@H]12` [TOMOPENEM], the Time (Staphylococcus aureus [1]) is reported as 16 h, the AUBC (Staphylococcus aureus [2]) is reported as 27.4 log10CFU/ml.hr and the AUBC (Staphylococcus aureus [3]) is reported as 25 log10CFU/ml.hr. The AUBC (Staphylococcus aureus [4]) was 28.6 log10CFU/ml.hr, the AUBC (Staphylococcus aureus [5]) was 25 log10CFU/ml.hr and the MIC (Staphylococcus aureus [6]) was 0.06 µg/mL (≈ 0.112 µM). For the same compound, the MIC (Staphylococcus aureus [7]) was 0.5 µg/mL (≈ 0.93 µM), the “fT>MIC” value (Staphylococcus aureus [8]) was 100% and the AUBC (Staphylococcus aureus [9]) was 93.5 log10CFU/ml.hr. For the same compound, the log10CFU/ml (Staphylococcus aureus [10]) was 5.8, the log10CFU/ml (Staphylococcus aureus [11]) was 4.1 and the log10CFU/ml (Staphylococcus aureus [12]) was 3.3. The Activity (Staphylococcus aureus [13]) was “Active”, the “fT>MIC” value (Staphylococcus aureus [14]) was 24.4% and the “fT>MIC” value (Staphylococcus aureus [15]) was 8.6%. For the same compound, the “fT>MIC” value (Staphylococcus aureus [16]) was 17.1%, the “fT>MIC” value (Staphylococcus aureus [17]) was 3.4% and the “fT>MIC” value (Staphylococcus aureus [18]) was 2%. For the same compound, the log10CFU/ml (Staphylococcus aureus [19]) was 4.2 and the Time (Staphylococcus aureus [20]) was 12 h.
